Experimental data collected from several papers.
Lines come from different studies, so protocols differ.
BRDT BD1: Bromodomain testis-specific protein, BD1 (BRDT, Homo sapiens, UniProt Q58F21)
PTGS2: Prostaglandin G/H synthase 2 (PTGS2, Homo sapiens, UniProt P35354)
DYRK3: Dual specificity tyrosine-phosphorylation-regulated kinase 3 (DYRK3, Homo sapiens, UniProt O43781)

For `Cc1cnc(Nc2ccc(OCCN3CCCC3)cc2)nc1Nc1cccc(S(=O)(=O)NC(C)(C)C)c1`, the ΔTm was 2.06 °C (CREB-binding protein (CREBBP, Homo sapiens, UniProt Q92793); thermal stability, DSF; 10 µM).
For `NS(=O)(=O)c1ccc(Nc2nc(-c3ccc(F)cc3)c3ccccc3n2)cc1`, the remaining binding was 6% (BRDT BD1; binding, competition with immobilised ligand; 1 µM).
`O=c1cc(-c2ccc(O)cc2)oc2cc(O)cc(O)c12` has an inhibition of 28.2% (PTGS2; enzyme activity, inhibitor; 0.98 µg/mL).
With `Oc1ccc(-c2nc(-c3ccncc3)c(-c3ccc(F)cc3)[nH]2)cc1` the ΔTm was -0.03 °C (Transcription intermediary factor 1-beta (TRIM28, Homo sapiens, UniProt Q13263); thermal stability, DSF; 10 µM).
`O=C(O)c1ccc2c(c1)nc(NCCc1ccccc1)c1ccncc12` has a remaining activity of 3% (DYRK3; enzyme activity, inhibitor, radiometric; 1 µM).
`Cc1cc2c(cc1N1C(=O)c3cccc4c(Cl)ccc(c34)C1=O)n(C)c(=O)n2C` has a ΔTm of -1 °C (BRDT BD1; thermal stability, DSF; 10 µM).
`O=C(O)c1ccc2c(c1)nc(Nc1cccc(F)c1)c1ncncc12` has a remaining activity of -1% (Homeodomain-interacting protein kinase 2 (HIPK2, Homo sapiens, UniProt Q9H2X6); enzyme activity, inhibitor, radiometric; 1 µM).
The inhibition of `O=C(O)c1ccc(O)cc1` is reported as 100% (PTGS2; enzyme activity, inhibitor; 15.63 µg/mL).
With `O=C(O)c1ccc2c(c1)nc(Nc1cccc(F)c1)c1ccncc12` the remaining activity was 0% (DYRK3; enzyme activity, inhibitor, radiometric; 1 µM).
`COc1ccc(-c2cc(=O)c3c(O)cc(O[C@@H]4O[C@H](CO)[C@@H](O)[C@H](O)[C@H]4O)cc3o2)cc1O` gave an inhibition of 100% (PTGS2; enzyme activity, inhibitor; 3.9 µg/mL).
